Laboratory results reported in ChEMBL document CHEMBL1127745, “Synthesis, resolution, and SAR of (+/-)-2-amino-N-methyl-alpha-(3-methyl-2-thienyl)benzeneethanamine++ + and related analogs as noncompetitive NMDA antagonists with neuroprotective properties” (J Med Chem, 1994).

Legend:
Gerbillinae [1] = experiment: Carotid artery occlusion-induced hippocampal damage was evaluated 15 min after carotid occlusion 60 mg/kg intraperitoneal dose; assay type: functional, Hippocampus
Summary of the method: (§1)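 Male Mongolian gerbils (65-75 g, n = 14-15) under halothane (2.6 vol% induction, 1.2 vol% maintenance in N2:O2 2:1). Forebrain ischemia by bilateral 5-min carotid occlusion with reperfusion. Drug given ip 15 min before or 15 min after occlusion. CA1 cell necrosis rated on a 0-4 scale (0 none to 4 all CA1 cells). Group means compared by t-test.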

Rattus norvegicus [2] = experiment: Reduction of photochemically induced cerebral focal ischemia in rat was evaluated 10.0 mg/kg intravenous dose; assay type: functional
Summary of the method: (§2)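 Male rats (300-350 g) under halothane (3 vol% induction, 1.2 vol% maintenance in O2). Rose Bengal (5 mg in 1 mL) infused through the femoral vein, then thrombotic focal cortical ischemia induced photochemically with light. Drug given iv 30 min after ischemia to groups of 5-7 rats. Infarct volume (mm3) measured by image analysis of cresyl violet-stained 20-µm sections.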

Gerbillinae [3] = experiment: Carotid artery occlusion-induced hippocampal damage was evaluated 15 min before carotid occlusion at 30 mg/kg intraperitoneal dose.; assay type: functional, Hippocampus; summary of the method: as §1
Glutamate NMDA receptor = experiment: Inhibition against NMDA receptor by displacement of [3H]TCP binding from rat cortical membranes; assay type: cell membranes, Membrane
Rattus norvegicus [4] = experiment: Percent change in reduction of photochemically induced cerebral focal ischemia in control and treated rat at 3.0 mg/kg intravenous dose; assay type: functional; summary of the method: as §2
Rattus norvegicus [5] = experiment: Percent change in reduction of photochemically induced cerebral focal ischemia in control and treated rat at 1.0 mg/kg intravenous dose; assay type: functional; summary of the method: as §2
Rattus norvegicus [6] = experiment: Reduction of photochemically induced cerebral focal ischemia in rat was evaluated 3.0 mg/kg intravenous dose; assay type: functional; summary of the method: as §2
Rattus norvegicus [7] = experiment: Reduction of photochemically induced cerebral focal ischemia in rat was evaluated at 1.0 mg/kg intravenous dose; assay type: functional; summary of the method: as §2
Gerbillinae [8] = experiment: Percent reduction of carotid artery occlusion-induced hippocampal damage at 30 mg/kg intraperitoneal dose.; assay type: functional, Hippocampus; summary of the method: as §1
Rattus norvegicus [9] = experiment: Percent change in reduction of photochemically induced cerebral focal ischemia in control and treated rat at 20 mg/kg intravenous dose; assay type: functional; summary of the method: as §2
Rattus norvegicus [10] = experiment: Reduction of photochemically induced cerebral focal ischemia in rat was evaluated at 20.0 mg/kg intravenous dose; assay type: functional; summary of the method: as §2
Gerbillinae [11] = experiment: Carotid artery occlusion-induced hippocampal damage was evaluated 15 min before carotid occlusion at 60 mg/kg intraperitoneal dose.; assay type: functional, Hippocampus; summary of the method: as §1
Mus musculus = experiment: Effective dose required for 50% inhibition of clonic seizures in mice induced by racemic NMDLA when administered intraperitoneally; assay type: functional; details: ip
Summary of the method: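 Swiss Webster mice, 10 per group, dosed ip with drug in distilled water 0.5 h before N-methyl-D,L-aspartic acid 350 mg/kg sc. Each mouse observed 30 min for clonic seizures lasting at least 3 s; protection means no seizure in that time. Controls received vehicle. ED50 taken at time of peak effect from three or more doses, Litchfield-Wilcoxon method.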

Rattus norvegicus [12] = experiment: Reduction of photochemically induced cerebral focal ischemia in rat was evaluated at 10 mg/kg intravenous dose; assay type: functional; summary of the method: as §2
Rattus norvegicus [13] = experiment: Percent change in reduction of photochemically induced cerebral focal ischemia in control and treated rat at 3 mg/kg intravenous dose; assay type: functional; summary of the method: as §2
Gerbillinae [14] = experiment: Carotid artery occlusion-induced hippocampal damage was evaluated 15 min after carotid occlusion 10 mg/kg intraperitoneal dose; assay type: functional, Hippocampus; summary of the method: as §1
Rattus norvegicus [15] = experiment: Percent change in reduction of photochemically induced cerebral focal ischemia in control and treated rat at 0.3 mg/kg intravenous dose; assay type: functional; summary of the method: as §2
Rattus norvegicus [16] = experiment: Percent change in reduction of photochemically induced cerebral focal ischemia in control and treated rat at 10 mg/kg intravenous dose; assay type: functional; summary of the method: as §2
Rattus norvegicus [17] = experiment: Reduction of photochemically induced cerebral focal ischemia in rat was evaluated at 0.3 mg/kg intravenous dose; assay type: functional; summary of the method: as §2
Rattus norvegicus [18] = experiment: Evaluated for reduction of NMDA-induced necrosis at 100 mg/kg subcutaneous dose in rats.; assay type: functional
Summary of the method: (§3)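 Male Sprague-Dawley rats (280-310 g) under chloral hydrate (400 mg/kg ip). Unilateral dorsal hippocampal CA1 lesion made by stereotaxic infusion of NMDA 20 nmol over 5 min. Drugs given sc or ip 1 h before infusion. Brains perfusion-fixed at 7 days and cresyl violet-stained; lesion volume measured by image analysis. n = 4 per group, compared with control by t-test.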

Rattus norvegicus [19] = experiment: Reduction of photochemically induced cerebral focal ischemia in rat was evaluated at 3.0 mg/kg intravenous dose; assay type: functional; summary of the method: as §2
Gerbillinae [20] = experiment: Percent reduction Carotid artery occlusion-induced hippocampal damage at 10 mg/kg intraperitoneal dose.; assay type: functional, Hippocampus; summary of the method: as §1
Rattus norvegicus [21] = experiment: Evaluated for reduction of NMDA-induced necrosis volume at 100 mg/kg subcutaneous dose in rats.; assay type: functional; summary of the method: as §3
Gerbillinae [22] = experiment: Percent reduction Carotid artery occlusion-induced hippocampal damage at 50 mg/kg intraperitoneal dose.; assay type: functional, Hippocampus; summary of the method: as §1
Gerbillinae [23] = experiment: Carotid artery occlusion-induced hippocampal damage was evaluated 15 min after carotid occlusion 30 mg/kg intraperitoneal dose; assay type: functional, Hippocampus; summary of the method: as §1
Gerbillinae [24] = experiment: Carotid artery occlusion-induced hippocampal damage was evaluated by using compound 15 min before carotid occlusion at 30 mg/kg intraperitoneal dose; assay type: functional, Hippocampus; summary of the method: as §1
Gerbillinae [25] = experiment: Carotid artery occlusion-induced hippocampal damage was evaluated 15 min after carotid occlusion 50 mg/kg intraperitoneal dose; assay type: functional, Hippocampus; summary of the method: as §1
Gerbillinae [26] = experiment: Percent reduction Carotid artery occlusion-induced hippocampal damage at 30 mg/kg intraperitoneal dose.; assay type: functional, Hippocampus; summary of the method: as §1

For `CNC(Cc1ccccc1N)c1sccc1C.Cl` (single isomer, unassigned; (-)), which Treated (Gerbillinae [1]) is on record?
The Treated was 3.3.

And the Treated (Rattus norvegicus [2])?
Its Treated is 93.

And the Treated (Gerbillinae [3])?
Its Treated is 2.8.

And the IC50 (Glutamate NMDA receptor)?
Its IC50 is 57000 nM.

What about the Change (Rattus norvegicus [4]) of the same compound?
Its Change is 6%.

What about the Change (Rattus norvegicus [5]) of the same compound?
The Change was 7%.

And the Treated (Rattus norvegicus [6])?
The Treated was 73.

What about the Treated (Rattus norvegicus [7]) of the same compound?
Its Treated is 66.

What about the Reduction (Gerbillinae [8]) of the same compound?
The Reduction was 32%.

What about the Change (Rattus norvegicus [9]) of the same compound?
The Change was 13%.

And the Treated (Rattus norvegicus [10])?
Its Treated is 79.

And the Treated (Gerbillinae [11])?
Its Treated is 0.9.

Which ED50 (Mus musculus) does the source give for `CNC(Cc1ccccc1N)c1cccs1.Cl` (centres undefined) here?
The ED50 was > 60 mg/kg.

For `CNc1ccccc1CC(c1sccc1C)N(C)C` (centres undefined), which ED50 (Mus musculus) is on record?
Its ED50 is > 60 mg/kg.

Which ED50 (Mus musculus) does the source give for `Cc1ccsc1C(Cc1ccccc1N(C)C)N(C)C` (centres undefined) here?
The ED50 was > 60 mg/kg.

And the IC50 (Glutamate NMDA receptor)?
The IC50 was 330 nM.

What does the source list for `CCCNC(Cc1ccccc1N)c1sccc1C.Cl` (centres undefined)?
ED50 (Mus musculus): 14.1 mg/kg; IC50 (Glutamate NMDA receptor): 130 nM

For `CNc1ccccc1CC(NC)c1sccc1C.Cl` (centres undefined), which ED50 (Mus musculus) is on record?
The ED50 was > 60 mg/kg.

And the IC50 (Glutamate NMDA receptor)?
Its IC50 is 3800 nM.

Which ED50 (Mus musculus) does the source give for `CNC(Cc1cc(Cl)ccc1N)c1sccc1C` (centres undefined) here?
The ED50 was ≥ 30 mg/kg.

And the IC50 (Glutamate NMDA receptor)?
Its IC50 is 25 nM.

Which results are given for `CNC(Cc1ccc(Cl)cc1N)c1sccc1C.Cl` (centres undefined)?
ED50 (Mus musculus): ≥ 60 mg/kg; IC50 (Glutamate NMDA receptor): 18000 nM

How did the ED50 (Mus musculus) turn out when `CNC(Cc1ccccc1N)c1sccc1C.Cl` (stereo in doubt; 3a) was run?
Its ED50 is 27.8 mg/kg.

And the Treated (Rattus norvegicus [12])?
Its Treated is 86.

And the IC50 (Glutamate NMDA receptor)?
The IC50 was 350 nM.

What about the Change (Rattus norvegicus [5]) of the same compound?
The Change was -27%.

What about the Change (Rattus norvegicus [13]) of the same compound?
Its Change is -16%.

What about the Treated (Gerbillinae [14]) of the same compound?
The Treated was 2.8.

And the Change (Rattus norvegicus [15])?
Its Change is 0%.

What about the Change (Rattus norvegicus [16]) of the same compound?
Its Change is 6%.

What about the Treated (Rattus norvegicus [17]) of the same compound?
Its Treated is 72.

And the Reduction (Rattus norvegicus [18])?
Its Reduction is 68%.

What about the Treated (Rattus norvegicus [19]) of the same compound?
The Treated was 63.

What about the Treated (Rattus norvegicus [7]) of the same compound?
The Treated was 57.

And the Reduction (Gerbillinae [20])?
Its Reduction is 2%.

And the Volume (Rattus norvegicus [21])?
The Volume was 0.057 µM.

What about the Reduction (Gerbillinae [8]) of the same compound?
Its Reduction is 75%.

What about the Reduction (Gerbillinae [22]) of the same compound?
The Reduction was 18%.

And the Treated (Gerbillinae [23])?
Its Treated is 2.13.

And the Treated (Gerbillinae [24])?
The Treated was 0.3.

And the Treated (Gerbillinae [25])?
Its Treated is 2.13.

What about the Reduction (Gerbillinae [26]) of the same compound?
Its Reduction is 26%.
